Reference: ChEMBL document CHEMBL3399928, “Design and synthesis of novel 2-(indol-5-yl)thiazole derivatives as xanthine oxidase inhibitors” (Bioorg Med Chem Lett, 2015)

Legend:
[1] = Inhibition of butter milk Xanthine oxidase using xanthine as substrate preincubated for 3 mins by spectrophotometry
Summary of the method: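 Buttermilk xanthine oxidase at 0.05 U/mL in 50 mM phosphate buffer with test compound; reaction started with 200 µM xanthine stock. Uric acid formation read at 293 nm, with linear Vmax over 5 min taken as initial velocity. Inhibition was calculated against the uninhibited rate, and IC50 was taken as the concentration giving 50% inhibition.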

[2] = Half life in rat liver microsomes; assay type: ADME
[3] = Cytotoxicity against primary rat hepatocytes; assay type: cell-based, Hepatocyte
[4] = Cmax in Sprague-Dawley rat at 10 mg/kg, po; assay type: ADME, organism-based; parameters: dose 10 mg/kg, route oral; settings: in vivo
Summary of the method: (§1)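 Single oral dose of 10 mg/kg in Sprague-Dawley rats; plasma followed over 24 h; Cmax, Tmax, AUC, half-life and bioavailability derived from the plasma profile; n = 3.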

[5] = AUC (0 to last) in Sprague-Dawley rat at 10 mg/kg, po; assay type: ADME, organism-based; parameters: time 0 - last, dose 10 mg/kg, route oral; settings: plasma; summary of the method: as §1
[6] = AUC (0 to last) in Sprague-Dawley rat at 2 mg/kg, iv; assay type: ADME, organism-based; parameters: dose 2 mg/kg, route intravenous, time 0 - last; settings: plasma
Summary of the method: (§2)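 Single intravenous dose of 2 mg/kg in Sprague-Dawley rats; AUC, half-life, clearance and Vd derived from the plasma profile; n = 3.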

[7] = AUC (0 to infinity) in Sprague-Dawley rat at 2 mg/kg, iv; assay type: ADME, organism-based; parameters: time infinity, dose 2 mg/kg, route intravenous; settings: plasma; summary of the method: as §2
[8] = Half life in Sprague-Dawley rat at 2 mg/kg, iv; assay type: ADME, organism-based; parameters: dose 2 mg/kg, route intravenous; settings: in vivo; summary of the method: as §2
[9] = Clearance in Sprague-Dawley rat at 2 mg/kg, iv; assay type: ADME, organism-based; parameters: dose 2 mg/kg, route intravenous; settings: in vivo; summary of the method: as §2
[10] = Volume of distribution in Sprague-Dawley rat at 2 mg/kg, iv; assay type: ADME, organism-based; parameters: dose 2 mg/kg, route intravenous; settings: in vivo; summary of the method: as §2
Rattus norvegicus = test: Inhibition of uric acid production in Sprague-Dawley rat at 10 mg/kg, po measured 1 hr post dose; assay type: functional
Summary of the method: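 Male SD rats (about 200 g) received potassium oxonate 300 mg/kg i.p. in 0.8% carboxymethylcellulose. One hour later, compound at 10 mg/kg in PEG400/ethanol (2:1) was given orally, and blood was sampled 1 h after dosing. Plasma uric acid was scaled with the normal group as 100% and the oxonate control as 0% inhibition. ANOVA with Dunnett's post-test was used.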

[11] = AUC (0 to infinity) in Sprague-Dawley rat at 10 mg/kg, po; assay type: ADME, organism-based; parameters: time infinity, dose 10 mg/kg, route oral; settings: plasma; summary of the method: as §1
[12] = Tmax in Sprague-Dawley rat at 10 mg/kg, po; assay type: ADME, organism-based; parameters: dose 10 mg/kg, route oral; settings: in vivo; summary of the method: as §1
[13] = Half life in Sprague-Dawley rat at 10 mg/kg, po; assay type: ADME, organism-based; parameters: dose 10 mg/kg, route oral; settings: in vivo; summary of the method: as §1
[14] = Oral bioavailability in Sprague-Dawley rat at 10 mg/kg; assay type: ADME, organism-based; settings: in vivo; summary of the method: as §1
Plasma = test: Plasma concentration in Sprague-Dawley rat at 10 mg/kg, po; assay type: ADME, organism-based; parameters: dose 10 mg/kg, route oral; settings: in vivo
Summary of the method: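 Oral dose of 10 mg/kg in Sprague-Dawley rats; plasma concentration measured 1 h after administration.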

| Compound | IC50 [1] [nM] | half-life [2] [h] | inhibition in vivo at 10 mg/kg (Rattus norvegicus) [%] | further results |
| --- | --- | --- | --- | --- |
| Cc1nc(-c2ccc3c(ccn3CC(C)C)c2)sc1C(=O)O | 110 | 0.458 |  |  |
| Cc1nc(-c2ccc3c(c2)c(Cl)cn3CC(C)C)sc1C(=O)O | 5.7 | 0.103 |  |  |
| Cc1nc(-c2ccc3c(c2)c(Cl)cn3C(C)C)sc1C(=O)O | 7.3 | 1.6 |  |  |
| Cc1nc(-c2ccc3c(c2)c(Cl)c(C)n3CC(C)C)sc1C(=O)O | 16 | 0.11 |  |  |
| COCCn1cc([N+](=O)[O-])c2cc(-c3nc(C)c(C(=O)O)s3)ccc21 | 12 |  |  |  |
| Cc1nc(-c2ccc3c(c2)c(C#N)cn3CC(C)C)sc1C(=O)O | 5.5 | 1.76 |  | CC50 [3]: 82000 nM |
| CC(C)n1cc(C#N)c2cc(-c3nc(C(F)(F)F)c(C(=O)O)s3)ccc21 | 895 |  |  |  |
| COc1nc(-c2ccc3c(c2)c(C#N)cn3C(C)C)sc1C(=O)O | 90 |  |  |  |
| Cc1nc(-c2ccc3c(c2)c(C#N)c(C)n3C(C)C)sc1C(=O)O | 10.7 |  | 8.6 |  |
| COCC(C)n1cc(C#N)c2cc(-c3nc(C)c(C(=O)O)s3)ccc21 (configuration not stated) | 9 |  | 14.1 |  |
| Cc1nc(-c2ccc3c(c2)c(C#N)cn3CCS(C)(=O)=O)sc1C(=O)O | 12.3 |  | 0 | Cp (Plasma): < 20 ng/mL |
| CC(=O)NCCn1cc(C#N)c2cc(-c3nc(C)c(C(=O)O)s3)ccc21 | 5.6 |  | 0 | Cp (Plasma): < 20 ng/mL |
| Cc1nc(-c2ccc3c(c2)c(C#N)cn3CCNS(C)(=O)=O)sc1C(=O)O | 6 |  | 0 |  |
| Cc1nc(-c2ccc3c(c2)c(C#N)cn3Cc2ccc(F)cc2F)sc1C(=O)O | 8.6 |  | 16 |  |

These reach a lower IC50 [1]. Values come first.

| IC50 [1] [nM] | half-life [2] [h] | Compound | inhibition in vivo at 10 mg/kg (Rattus norvegicus) [%] | further results |
| --- | --- | --- | --- | --- |
| 4.9 |  | Cc1nc(-c2ccc3c(c2)c(C#N)cn3C(C)CF)sc1C(=O)O (configuration not stated) | 22.3 |  |
| 4.4 |  | CC(C)n1cc(C#N)c2cc(-c3ncc(C(=O)O)s3)ccc21 |  | Cmax [4]: 940 ng/mL; AUC(0-t) [5]: 5390 ng·h/mL |
| 4.2 | 1.32 | Cc1nc(-c2ccc3c(c2)c([N+](=O)[O-])cn3C(C)C)sc1C(=O)O |  |  |
| 3.9 |  | Cc1nc(-c2ccc3c(c2)c(C#N)cn3Cc2ccccc2)sc1C(=O)O | 10 |  |
| 3.5 |  | Cc1nc(-c2ccc3c(c2)c(C#N)cn3C(C)C)sc1C(=O)O | 60 | AUC(0-t) [6]: 12400 ng·h/mL; AUC(0-inf) [7]: 12500 ng·h/mL; half-life [8]: 4.37 h; clearance [9]: 2.69 mL/min/kg; Vd [10]: 0.635 L/kg; Cmax [4]: 3980 ng/mL; AUC(0-t) [5]: 47300 ng·h/mL; CC50 [3]: 200000 nM; AUC(0-inf) [11]: 52900 ng·h/mL; Tmax [12]: 6 h; half-life [13]: 7.95 h; bioavailability [14]: 84.3% |
| 3.1 | 2.9 | Cc1nc(-c2ccc(OCC(C)C)c(C#N)c2)sc1C(=O)O [FEBUXOSTAT] |  | Cmax [4]: 16400 ng/mL; AUC(0-t) [5]: 61500 ng·h/mL |
| 3 |  | Cc1nc(-c2ccc3c(c2)c(C#N)cn3C(C)CO)sc1C(=O)O (configuration not stated) | 8.5 |  |
